According to ChEMBL document CHEMBL1144782, “Isoindolo[2,1-a]quinoxaline derivatives, novel potent antitumor agents with dual inhibition of tubulin polymerization and topoisomerase I” (2008):

What was measured:
SK-MEL-2 = experiment: Antitumor activity against human SKMEL2 cells; type: functional
Outline: (§1)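 Run by the NCI in its in vitro disease-oriented screen of about 60 human tumour cell lines. For each line it reports pGI50 (50% net growth inhibition), pTGI (total growth inhibition) and pLC50 (50% net cell death), each as –log molar concentration. Where an effect was not reached within the tested range, the highest tested concentration was used.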

ACHN = experiment: Antitumor activity against human ACHN cells; type: functional; outline: as §1
UACC-62 = experiment: Antitumor activity against human UACC62 cells; type: functional
Outline: (§2)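 NCI 60-cell-line screen. Parameters were GI50 (50% net growth inhibition), TGI and LC50, each reported as –log molar concentration. Where an effect was not reached within the tested range, the highest tested concentration was used in the calculation.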

Malme-3M = experiment: Antitumor activity against human MALME3M cells; type: functional; outline: as §1
HT-29 = experiment: Antitumor activity against human HT29 cells; type: functional; outline: as §1
CAKI-1 = experiment: Antitumor activity against human CAKI1 cells; type: functional; outline: as §1
DU-145 = experiment: Antitumor activity against human DU145 cells; type: functional; outline: as §1
OVCAR-3 = experiment: Antitumor activity against human OVCAR-3 cells; type: functional; outline: as §1
HOP-92 = experiment: Antitumor activity against human HOP92 cells; type: functional; outline: as §1
NCI-H460 = experiment: Cell viability against human NCI-H460 cells at 10 uM; type: functional
MOLT-4 = experiment: Antitumor activity against human MOLT4 cells; type: functional; outline: as §1
OVCAR-8 = experiment: Antitumor activity against human OVCAR8 cells; type: functional; outline: as §1
NCI-H23 = experiment: Antitumor activity against human NCI-H23 cells; type: functional; outline: as §1
MCF7 [1] = experiment: Growth inhibition of human multidrug-resistant MCF7 cells after 72 hrs by MTT assay; type: functional; details: MCF7, 72 h
Outline: (§3)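 Growth inhibition by MTT after 72 h incubation. Resistant sublines: LoVoDoxo and MCF-7 MDR were kept in 0.1 µg/mL doxorubicin; CEMVbl-100 was selected against vinblastine. GI50 given as mean ± SEM of three independent experiments. Resistance index is resistant-line GI50 over parental GI50.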

MDA-MB-435 = experiment: Antitumor activity against human MDA-MB-435 cells; type: functional; outline: as §1
MCF7 [2] = experiment: Growth inhibition of human MCF7 cells after 72 hrs by MTT assay; type: functional; details: MCF7, 72 h; outline: as §3
SK-MEL-28 = experiment: Antitumor activity against human SKMEL28 cells; type: functional; outline: as §1
NCI-H522 = experiment: Antitumor activity against human NCI-H522 cells; type: functional; outline: as §1
Tubulin (Sus scrofa) = Tubulin (Sus scrofa) (UniProt P02554+P02550); experiment: Inhibition of pig brain tubulin polymerization
SF-268 [3] = experiment: Antitumor activity against human SF268 cells; type: functional; outline: as §1
RXF 393 = experiment: Antitumor activity against human RXF393 cells; type: functional; outline: as §1
A498 = experiment: Antitumor activity against human A498 cells; type: functional; outline: as §1
SK-OV-3 = experiment: Antitumor activity against human SKOV3 cells; type: functional; outline: as §1
TK-10 = experiment: Antitumor activity against human TK10 cells; type: functional; outline: as §2
SF-295 = experiment: Antitumor activity against human SF295 cells; type: functional; outline: as §1
SN12C = experiment: Antitumor activity against human SN12C cells; type: functional; outline: as §1
MCF7 [4] = experiment: Resistance index, Ratio of GI50 for human multidrug-resistant MCF7 cells to GI50 for human MCF7 cells; type: functional; outline: as §3
T47D = experiment: Antitumor activity against human T47D cells; type: functional; outline: as §2
HCT-15 = experiment: Antitumor activity against human HCT15 cells; type: functional; outline: as §1
NCI/ADR-RES = experiment: Antitumor activity against human NCI/ADR-RES cells; type: functional; outline: as §1
RPMI-8226 = experiment: Antitumor activity against human RPMI8226 cells; type: functional; outline: as §1
CCRF-CEM = experiment: Growth inhibition of human CEM cells after 72 hrs by MTT assay; type: functional; outline: as §3
[5] = Antitumor activity against human NCI-H322 cells; type: functional; outline: as §1
Hs-578T = experiment: Antitumor activity against human HS578T cells; type: functional; outline: as §1
COLO 205 = experiment: Antitumor activity against human COLO205 cells; type: functional; outline: as §1
PC-3 = experiment: Antitumor activity against human PC3 cells; type: functional; outline: as §1
SF-268 [6] = experiment: Cell viability against human SF268 cells at 10 uM; type: functional
U-251 = experiment: Antitumor activity against human U251 cells; type: functional; outline: as §2
SW-620 = experiment: Antitumor activity against human SW620 cells; type: functional; outline: as §2
M14 = experiment: Antitumor activity against human M14 cells; type: functional; outline: as §1
[7] = read-out: Log LC50 (the source's name) (converted)

Chain of Tubulin (Sus scrofa) (P02550 whole entry, looked up): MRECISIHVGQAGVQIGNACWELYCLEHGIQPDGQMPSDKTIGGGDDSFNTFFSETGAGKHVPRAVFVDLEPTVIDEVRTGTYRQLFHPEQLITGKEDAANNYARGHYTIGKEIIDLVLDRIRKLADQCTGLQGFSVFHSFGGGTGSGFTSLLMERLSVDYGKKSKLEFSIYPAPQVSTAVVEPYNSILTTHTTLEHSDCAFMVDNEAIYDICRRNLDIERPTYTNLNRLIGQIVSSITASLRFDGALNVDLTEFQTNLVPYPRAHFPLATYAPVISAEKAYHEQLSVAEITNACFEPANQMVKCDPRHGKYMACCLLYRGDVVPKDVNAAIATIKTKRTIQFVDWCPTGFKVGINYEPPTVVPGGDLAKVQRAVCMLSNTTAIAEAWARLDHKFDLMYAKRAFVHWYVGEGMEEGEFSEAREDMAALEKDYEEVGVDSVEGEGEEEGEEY
Chain of Tubulin (Sus scrofa) (P02554 whole entry, looked up): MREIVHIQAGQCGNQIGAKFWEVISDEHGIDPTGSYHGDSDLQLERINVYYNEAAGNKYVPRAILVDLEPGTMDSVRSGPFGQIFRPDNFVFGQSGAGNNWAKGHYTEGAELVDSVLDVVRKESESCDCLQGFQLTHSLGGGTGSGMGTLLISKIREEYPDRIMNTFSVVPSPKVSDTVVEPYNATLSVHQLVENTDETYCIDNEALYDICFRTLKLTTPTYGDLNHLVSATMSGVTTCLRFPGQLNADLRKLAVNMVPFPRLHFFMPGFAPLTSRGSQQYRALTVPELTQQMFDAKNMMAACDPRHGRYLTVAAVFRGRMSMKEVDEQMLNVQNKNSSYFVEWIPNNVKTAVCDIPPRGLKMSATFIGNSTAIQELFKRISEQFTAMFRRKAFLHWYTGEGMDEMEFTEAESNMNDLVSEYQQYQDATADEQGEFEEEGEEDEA

## O=c1[nH]c2cc(Cl)c(Cl)cc2n2cc3ccccc3c12
SK-MEL-2
  GI50: 25.1 µM
  LC50: > 100 µM
SK-MEL-2; read-out: pTGI (converted)
  TGI: 53.7 µM
ACHN
  GI50: 15.5 µM
  LC50 (50% net cell kill): 53.7 µM
ACHN; read-out: pTGI (converted)
  TGI: 28.8 µM
UACC-62
  GI50: 16.6 µM
  LC50: 55 µM
UACC-62; read-out: pTGI (converted)
  TGI: 30.2 µM
Malme-3M
  GI50: 17 µM
Malme-3M; [7]
  CC50: 63.1 µM
Malme-3M; read-out: pTGI (converted)
  TGI: 32.4 µM
HT-29
  GI50: 28.8 µM
  LC50: > 100 µM
HT-29; read-out: pTGI (converted)
  TGI: > 100 µM
CAKI-1
  GI50: 20.4 µM
  LC50: 58.9 µM
CAKI-1; read-out: pTGI (converted)
  TGI: 34.7 µM
DU-145
  GI50: 31.6 µM
DU-145; Homo sapiens, DU-145
  GI50: 17.8 µM
DU-145; Homo sapiens, DU-145, read-out: Log LC50 (the source's name) (converted)
  CC50: 56.2 µM
OVCAR-3
  GI50: 18.6 µM
  LC50 (50% net cell death): 57.5 µM
OVCAR-3; read-out: pTGI (converted)
  TGI: 32.4 µM
HOP-92
  GI50: 18.2 µM
  LC50: 66.1 µM
HOP-92; read-out: pTGI (converted)
  TGI: 34.7 µM
NCI-H460
  Activity: 0%
MOLT-4
  GI50: 18.6 µM
  LC50: 72.4 µM
MOLT-4; read-out: pTGI (converted)
  TGI: 37.2 µM
OVCAR-8
  GI50: 18.6 µM
  LC50 (50% net cell death): 57.5 µM
OVCAR-8; read-out: pTGI (converted)
  TGI: 32.4 µM
NCI-H23
  GI50: 17.4 µM
  LC50 (50% net cell kill): 56.2 µM
NCI-H23; read-out: pTGI (converted)
  TGI: 30.9 µM
MCF7 [1]
  GI50: 7.6 µM
MDA-MB-435
  GI50: 17 µM
  LC50 (50% net cell death): 55 µM
MDA-MB-435; read-out: pTGI (converted)
  TGI: 30.2 µM
MCF7 [2]
  GI50: 3.3 µM
SK-MEL-28
  GI50: 33.1 µM
SK-MEL-28; [7]
  CC50: > 100 µM
SK-MEL-28; read-out: pTGI (converted)
  TGI: > 100 µM
NCI-H522
  GI50: 10.2 µM
NCI-H522; [7]
  CC50: 93.3 µM
NCI-H522; read-out: pTGI (converted)
  TGI: 30.9 µM
Tubulin (Sus scrofa)
  Activity: > 10 µM
SF-268 [3]
  GI50: 24 µM
SF-268 [3]; [7]
  CC50: 75.9 µM
SF-268 [3]; read-out: pTGI (converted)
  TGI: 42.7 µM
RXF 393
  GI50: 17.4 µM
RXF 393; [7]
  CC50: 56.2 µM
RXF 393; read-out: pTGI (converted)
  TGI: 30.9 µM
A498
  GI50: 15.8 µM
A498; [7]
  CC50: 56.2 µM
A498; read-out: pTGI (converted)
  TGI: 30.2 µM
SK-OV-3
  GI50: 18.2 µM
  LC50 (50% net cell kill): 61.7 µM
SK-OV-3; read-out: pTGI (converted)
  TGI: 33.1 µM
TK-10
  GI50: 16.6 µM
TK-10; [7]
  CC50: 55 µM
TK-10; read-out: pTGI (converted)
  TGI: 30.2 µM
SF-295
  GI50: 16.2 µM
SF-295; [7]
  CC50: 55 µM
SF-295; read-out: pTGI (converted)
  TGI: 30.2 µM
SN12C
  GI50: 15.8 µM
  LC50: 55 µM
SN12C; read-out: pTGI (converted)
  TGI: 29.5 µM
MCF7 [4]
  RatioGI50: 2.3
T47D
  GI50: 30.9 µM
  LC50: > 100 µM
T47D; read-out: pTGI (converted)
  TGI: 75.9 µM
HCT-15
  GI50: 16.6 µM
HCT-15; [7]
  CC50: 55 µM
HCT-15; read-out: pTGI (converted)
  TGI: 30.2 µM
NCI/ADR-RES
  GI50: 17.8 µM
  LC50: 56.2 µM
NCI/ADR-RES; read-out: pTGI (converted)
  TGI: 31.6 µM
RPMI-8226
  GI50: 22.4 µM
RPMI-8226; [7]
  CC50: > 100 µM
RPMI-8226; read-out: pTGI (converted)
  TGI: 49 µM
CCRF-CEM
  GI50: 2.2 µM
[5]
  GI50: 13.5 µM
  LC50 (50% net cell death): 55 µM
[5]; read-out: pTGI (converted)
  TGI: 26.9 µM
Hs-578T
  GI50: 20 µM
Hs-578T; [7]
  CC50: > 100 µM
Hs-578T; read-out: pTGI (converted)
  TGI: 52.5 µM
COLO 205
  GI50: 29.5 µM
  LC50: > 100 µM
COLO 205; read-out: pTGI (converted)
  TGI: 39.8 µM
PC-3
  GI50: 17.4 µM
  LC50 (50% net cell death): 56.2 µM
PC-3; read-out: pTGI (converted)
  TGI: 30.9 µM
SF-268 [6]
  Activity: 13%
U-251
  GI50: 16.2 µM
U-251; [7]
  CC50: 55 µM
U-251; read-out: pTGI (converted)
  TGI: 30.2 µM
SW-620
  GI50: 15.8 µM
SW-620; [7]
  CC50: 53.7 µM
SW-620; read-out: pTGI (converted)
  TGI: 29.5 µM
M14
  GI50: 22.9 µM
M14; [7]
  CC50: 69.2 µM
M14; read-out: pTGI (converted)
  TGI: 39.8 µM
